Test results as given in ChEMBL document CHEMBL5647699, “Discovery of a chemical probe for PRDM9” (Nat Commun, 2019).
Activity calls are given as the source filed them. No cut-off for these calls is given here.

Assays:
[1] = target: Histone-lysine N-methyltransferase PRDM7 (Homo sapiens) (UniProt Q9NQW5); assay: Inhibition of PRDM7 (unknown origin) using biotin-tagged Histone H3 (1 to 25) and 3H-SAM as substrate incubated for 90 mins by topcount plate reader analysis
HCC1143 = assay: Cytotoxicity against human HCC1143 cells at upto 30 uM measured for 3 to 6 days by celltiter glo assay; type: functional, cell-based; conditions: time 3-6 day
Spermatocyte [2] = assay: Induction of meiotic defect in wild type mouse spermatocyte assessed as non homologous synapsis by SYCP1/SYCP3 staining based immunofluorescence assay; type: functional, cell-based
[3] = target: Histone-lysine N-methyltransferase PRDM9 (Homo sapiens) (UniProt Q9NQV7); assay: Inhibition of FLAG tagged PRDM9 transfected in HEK293T cells assessed as inhibition of trimethylation H3K4 at 10 uM measured after 20 hrs by Western blot analysis; type: cell-based
Chain of Histone-lysine N-methyltransferase PRDM9 (Homo sapiens) (Q9NQV7 whole entry): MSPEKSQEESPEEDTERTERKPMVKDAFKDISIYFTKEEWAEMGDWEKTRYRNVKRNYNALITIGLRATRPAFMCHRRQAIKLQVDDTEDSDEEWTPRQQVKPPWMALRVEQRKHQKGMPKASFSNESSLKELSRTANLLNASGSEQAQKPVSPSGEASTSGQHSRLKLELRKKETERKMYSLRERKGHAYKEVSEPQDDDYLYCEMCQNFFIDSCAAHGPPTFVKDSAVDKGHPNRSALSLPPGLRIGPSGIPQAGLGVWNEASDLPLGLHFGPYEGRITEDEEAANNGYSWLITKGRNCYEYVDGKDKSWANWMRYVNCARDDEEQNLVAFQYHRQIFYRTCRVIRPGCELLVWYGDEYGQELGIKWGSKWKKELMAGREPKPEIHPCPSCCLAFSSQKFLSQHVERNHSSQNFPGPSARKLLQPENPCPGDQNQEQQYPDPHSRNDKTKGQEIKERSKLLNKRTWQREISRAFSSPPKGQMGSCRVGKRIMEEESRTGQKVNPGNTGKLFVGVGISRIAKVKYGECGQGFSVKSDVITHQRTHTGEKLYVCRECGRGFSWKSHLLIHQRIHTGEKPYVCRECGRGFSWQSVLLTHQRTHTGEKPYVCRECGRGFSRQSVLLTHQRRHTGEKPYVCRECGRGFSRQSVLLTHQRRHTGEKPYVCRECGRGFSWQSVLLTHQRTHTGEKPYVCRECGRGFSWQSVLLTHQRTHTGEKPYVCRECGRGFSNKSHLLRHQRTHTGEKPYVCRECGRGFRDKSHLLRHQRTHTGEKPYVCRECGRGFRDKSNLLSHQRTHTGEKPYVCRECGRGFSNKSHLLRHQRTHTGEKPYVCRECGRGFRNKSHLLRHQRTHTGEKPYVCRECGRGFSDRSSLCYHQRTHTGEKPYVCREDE

[4] = target: DNMT3A2/3L complex (Homo sapiens) (UniProt Q9Y6K1+Q9UJW3); assay: Inhibition of DNMT3A/DNMT3L (unknown origin) at 1 to 10 uM; type: protein-complex assay; conditions: dose 1-10 µM
RPMI-8226 = assay: Cytotoxicity against human RPMI-8226 cells at upto 30 uM measured for 3 to 6 days by celltiter glo assay; type: functional, cell-based; conditions: time 3-6 day
[5] = target: Protein arginine N-methyltransferase 9 (Homo sapiens) (UniProt Q6P2P2); assay: Inhibition of PRMT9 (unknown origin) at 1 to 10 uM; conditions: dose 1-10 µM
[6] = target: Protein arginine N-methyltransferase 1 (Homo sapiens) (UniProt Q99873); assay: Inhibition of PRMT1 (unknown origin) at 1 to 10 uM; conditions: dose 1-10 µM
[7] = target: Protein arginine N-methyltransferase 8 (Homo sapiens) (UniProt Q9NR22); assay: Inhibition of PRMT8 (unknown origin) at 1 to 10 uM; conditions: dose 1-10 µM
[8] = target: Histone-lysine N-methyltransferase SETD7 (Homo sapiens) (UniProt Q8WTS6); assay: Inhibition of SETD7 (unknown origin) at 1 to 10 uM; conditions: dose 1-10 µM
Chain of Histone-lysine N-methyltransferase SETD7 (Homo sapiens) (Q8WTS6 whole entry): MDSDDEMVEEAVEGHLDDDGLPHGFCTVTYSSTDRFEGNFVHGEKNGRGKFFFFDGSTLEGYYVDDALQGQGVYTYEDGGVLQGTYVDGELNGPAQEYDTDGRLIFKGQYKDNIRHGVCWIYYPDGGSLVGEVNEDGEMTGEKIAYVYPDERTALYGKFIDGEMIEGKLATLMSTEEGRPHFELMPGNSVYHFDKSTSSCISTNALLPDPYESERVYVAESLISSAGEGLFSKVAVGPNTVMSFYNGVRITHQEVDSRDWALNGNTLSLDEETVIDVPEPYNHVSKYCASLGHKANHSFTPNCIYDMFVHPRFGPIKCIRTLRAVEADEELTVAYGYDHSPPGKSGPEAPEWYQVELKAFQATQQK

Spermatocyte [9] = assay: Induction of meiotic defect in wild type mouse spermatocyte assessed as effect on paring of chromosomal homolog by SYCP1/SYCP3 staining based immunofluorescence assay; type: functional, cell-based
[10] = target: Histone-lysine N-methyltransferase KMT5B (Homo sapiens) (UniProt Q4FZB7); assay: Inhibition of SUV420H1 (unknown origin) at 1 to 10 uM; conditions: dose 1-10 µM
[11] = target: Histone-lysine N-methyltransferase SUV39H2 (Homo sapiens) (UniProt Q9H5I1); assay: Inhibition of SUV39H2 (unknown origin) at 1 to 10 uM; conditions: dose 1-10 µM
MDA-MB-436 = assay: Cytotoxicity against human MDA-MB-436 cells at upto 30 uM measured for 3 to 6 days by celltiter glo assay; type: functional, cell-based; conditions: time 3-6 day
[12] = target: Histone-lysine N-methyltransferase SETDB1 (Homo sapiens) (UniProt Q15047); assay: Inhibition of SETDB1 (unknown origin) at 1 to 10 uM; conditions: dose 1-10 µM
[13] = target: DNMT3B-DNMT3L complex (Homo sapiens) (UniProt Q9UBC3+Q9UJW3); assay: Inhibition of DNMT3B/DNMT3L (unknown origin) at 1 to 10 uM; type: protein-complex assay; conditions: dose 1-10 µM
Chain of DNMT3B-DNMT3L complex (Homo sapiens) (Q9UJW3 whole entry, looked up, other chains not shown): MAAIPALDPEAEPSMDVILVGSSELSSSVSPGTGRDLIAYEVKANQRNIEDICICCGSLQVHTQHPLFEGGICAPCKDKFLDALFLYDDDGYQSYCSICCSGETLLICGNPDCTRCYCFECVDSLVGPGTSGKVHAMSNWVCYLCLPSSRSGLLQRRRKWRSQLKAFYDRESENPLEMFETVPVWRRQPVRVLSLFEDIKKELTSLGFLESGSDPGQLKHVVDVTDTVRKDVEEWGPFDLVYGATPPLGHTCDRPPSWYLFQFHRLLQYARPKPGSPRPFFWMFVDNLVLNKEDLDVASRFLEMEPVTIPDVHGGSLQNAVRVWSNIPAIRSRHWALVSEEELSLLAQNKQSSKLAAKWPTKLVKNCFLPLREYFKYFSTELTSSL

HEK-293T [14] = assay: Cytotoxicity against HEK293T cells at 10 uM measured after 4 days by IncuCyte zoom live-cell imaging analysis; type: toxicity, cell-based; conditions: human, 96 h, time 4 day
[15] = target: Histone-lysine N-methyltransferase NSD3 (Homo sapiens) (UniProt Q9BZ95); assay: Inhibition of NSD3 (unknown origin) at 1 to 10 uM; conditions: dose 1-10 µM
Chain of Histone-lysine N-methyltransferase NSD3 (Homo sapiens) (Q9BZ95 whole entry): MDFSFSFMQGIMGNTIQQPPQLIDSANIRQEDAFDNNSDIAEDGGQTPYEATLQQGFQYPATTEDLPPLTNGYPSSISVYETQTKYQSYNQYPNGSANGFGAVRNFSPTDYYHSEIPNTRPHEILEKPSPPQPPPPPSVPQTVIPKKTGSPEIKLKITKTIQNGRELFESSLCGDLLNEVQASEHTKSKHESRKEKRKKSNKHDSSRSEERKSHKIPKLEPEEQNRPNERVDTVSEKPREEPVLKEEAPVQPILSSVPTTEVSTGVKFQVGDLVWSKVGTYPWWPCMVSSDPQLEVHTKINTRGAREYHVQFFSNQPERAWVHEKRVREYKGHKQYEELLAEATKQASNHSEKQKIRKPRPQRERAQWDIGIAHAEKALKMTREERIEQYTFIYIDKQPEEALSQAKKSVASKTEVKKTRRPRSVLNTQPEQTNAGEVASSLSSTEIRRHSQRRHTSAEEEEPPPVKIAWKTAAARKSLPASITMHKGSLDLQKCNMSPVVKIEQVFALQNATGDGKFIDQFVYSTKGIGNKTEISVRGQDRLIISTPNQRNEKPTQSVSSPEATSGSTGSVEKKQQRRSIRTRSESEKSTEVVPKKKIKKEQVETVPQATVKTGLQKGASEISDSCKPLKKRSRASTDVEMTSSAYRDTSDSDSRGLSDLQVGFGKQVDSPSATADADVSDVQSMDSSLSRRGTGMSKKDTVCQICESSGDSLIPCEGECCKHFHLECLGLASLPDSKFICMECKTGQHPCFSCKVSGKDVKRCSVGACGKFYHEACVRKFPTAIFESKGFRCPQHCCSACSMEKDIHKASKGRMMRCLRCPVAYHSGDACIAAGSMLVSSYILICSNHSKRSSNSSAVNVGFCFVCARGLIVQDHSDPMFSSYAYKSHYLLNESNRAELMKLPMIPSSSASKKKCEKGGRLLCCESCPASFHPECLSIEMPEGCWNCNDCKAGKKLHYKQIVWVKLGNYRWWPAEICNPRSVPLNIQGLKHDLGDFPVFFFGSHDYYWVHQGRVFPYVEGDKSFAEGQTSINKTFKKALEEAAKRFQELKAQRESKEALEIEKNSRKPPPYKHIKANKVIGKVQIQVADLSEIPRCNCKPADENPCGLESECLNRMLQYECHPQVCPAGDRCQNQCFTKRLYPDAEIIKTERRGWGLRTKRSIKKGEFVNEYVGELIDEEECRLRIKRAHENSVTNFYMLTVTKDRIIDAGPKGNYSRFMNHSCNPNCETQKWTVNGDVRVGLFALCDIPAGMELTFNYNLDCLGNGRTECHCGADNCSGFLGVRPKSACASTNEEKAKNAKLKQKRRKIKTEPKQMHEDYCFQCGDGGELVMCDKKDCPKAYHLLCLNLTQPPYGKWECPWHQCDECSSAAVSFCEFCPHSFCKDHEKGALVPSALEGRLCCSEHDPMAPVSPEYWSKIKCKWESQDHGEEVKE

CAL-85-1 = assay: Cytotoxicity against human CAL-85-1 cells at upto 30 uM measured for 3 to 6 days by celltiter glo assay; type: functional, cell-based; conditions: time 3-6 day
[16] = target: Histone-lysine N-methyltransferase SUV39H1 (Homo sapiens) (UniProt O43463); assay: Inhibition of SUV39H1 (unknown origin) at 1 to 10 uM; conditions: dose 1-10 µM
[17] = target: Histone-lysine N-methyltransferase EHMT1 (Homo sapiens) (UniProt Q9H9B1); assay: Inhibition of EHMT1 (unknown origin) at 1 to 10 uM; conditions: dose 1-10 µM
SK-MM-2 = assay: Cytotoxicity against human SK-MM-2 cells at upto 30 uM measured for 3 to 6 days by celltiter glo assay; type: functional, cell-based; conditions: time 3-6 day
[18] = target: Histone-lysine N-methyltransferase SMYD3 (Homo sapiens) (UniProt Q9H7B4); assay: Inhibition of SMYD3 (unknown origin) at 1 to 10 uM; conditions: dose 1-10 µM
[19] = target: Histone-lysine N-methyltransferase 2A (Homo sapiens) (UniProt Q03164); assay: Inhibition of MLL1 (unknown origin) at 1 to 10 uM; conditions: dose 1-10 µM
[20] = target: Protein arginine N-methyltransferase 6 (Homo sapiens) (UniProt Q96LA8); assay: Inhibition of PRMT6 (unknown origin) at 1 to 10 uM; conditions: dose 1-10 µM
HEK-293T [21] = assay: Cytotoxicity against HEK293T cells at 3 uM measured after 4 days by IncuCyte zoom live-cell imaging analysis; type: toxicity, cell-based; conditions: human, 96 h, time 4 day
[22] = target: Histone-lysine N-methyltransferase, H3 lysine-36 specific (Homo sapiens) (UniProt Q96L73); assay: Inhibition of NSD1 (unknown origin) at 1 to 10 uM; conditions: dose 1-10 µM
Homo sapiens = species: Homo sapiens; assay: Inhibition of PRC2 (unknown origin) at 1 to 10 uM; conditions: dose 1-10 µM
[23] = target: DNA (cytosine-5)-methyltransferase 1 (Homo sapiens) (UniProt P26358); assay: Inhibition of DNMT1 (unknown origin) at 1 to 10 uM; conditions: dose 1-10 µM
[24] = target: Histone-lysine N-methyltransferase SETD2 (Homo sapiens) (UniProt Q9BYW2); assay: Inhibition of SETD2 (unknown origin) at 1 to 10 uM; conditions: dose 1-10 µM
[25] = target: Histone-lysine N-methyltransferase ASH1L (Homo sapiens) (UniProt Q9NR48); assay: Inhibition of ASH1L (unknown origin) at 1 to 10 uM; conditions: dose 1-10 µM
[26] = target: Histone-lysine N-methyltransferase NSD2 (Homo sapiens) (UniProt O96028); assay: Inhibition of NSD2 (unknown origin) at 1 to 10 uM; conditions: dose 1-10 µM
[27] = target: RNA 5'-monophosphate methyltransferase (Homo sapiens) (UniProt Q7Z5W3); assay: Inhibition of BCDIN3D (unknown origin) at 1 to 10 uM; conditions: dose 1-10 µM
[28] = target: Histone-lysine N-methyltransferase PRDM9 (Homo sapiens) (UniProt Q9NQV7); assay: Inhibition of PRDM9 (unknown origin) at 1 to 10 uM; conditions: dose 1-10 µM
[29] = target: Protein arginine N-methyltransferase 3 (Homo sapiens) (UniProt O60678); assay: Inhibition of PRMT3 (unknown origin) at 1 to 10 uM; conditions: dose 1-10 µM
[30] = target: Histone-lysine N-methyltransferase EHMT2 (Homo sapiens) (UniProt Q96KQ7); assay: Inhibition of G9a (unknown origin) at 1 to 10 uM; conditions: dose 1-10 µM
HEK-293T [31] = assay: Cytotoxicity against HEK293T cells at 3 uM measured after 24 hrs by IncuCyte zoom live-cell imaging analysis; type: toxicity, cell-based; conditions: human
Outline: (§1)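 HEK293T cells seeded, treated next day with compound for 1 day; cell number counted by live-cell imaging after Vybrant DyeCycle Green staining; mean ± sd, n = 3.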

[32] = target: Histone-lysine N-methyltransferase KMT5C (Homo sapiens) (UniProt Q86Y97); assay: Inhibition of SUV420H2 (unknown origin) at 1 to 10 uM; conditions: dose 1-10 µM
[33] = target: Protein arginine N-methyltransferase 7 (Homo sapiens) (UniProt Q9NVM4); assay: Inhibition of PRMT7 (unknown origin) at 1 to 10 uM; conditions: dose 1-10 µM
Chain of Protein arginine N-methyltransferase 7 (Homo sapiens) (Q9NVM4 whole entry): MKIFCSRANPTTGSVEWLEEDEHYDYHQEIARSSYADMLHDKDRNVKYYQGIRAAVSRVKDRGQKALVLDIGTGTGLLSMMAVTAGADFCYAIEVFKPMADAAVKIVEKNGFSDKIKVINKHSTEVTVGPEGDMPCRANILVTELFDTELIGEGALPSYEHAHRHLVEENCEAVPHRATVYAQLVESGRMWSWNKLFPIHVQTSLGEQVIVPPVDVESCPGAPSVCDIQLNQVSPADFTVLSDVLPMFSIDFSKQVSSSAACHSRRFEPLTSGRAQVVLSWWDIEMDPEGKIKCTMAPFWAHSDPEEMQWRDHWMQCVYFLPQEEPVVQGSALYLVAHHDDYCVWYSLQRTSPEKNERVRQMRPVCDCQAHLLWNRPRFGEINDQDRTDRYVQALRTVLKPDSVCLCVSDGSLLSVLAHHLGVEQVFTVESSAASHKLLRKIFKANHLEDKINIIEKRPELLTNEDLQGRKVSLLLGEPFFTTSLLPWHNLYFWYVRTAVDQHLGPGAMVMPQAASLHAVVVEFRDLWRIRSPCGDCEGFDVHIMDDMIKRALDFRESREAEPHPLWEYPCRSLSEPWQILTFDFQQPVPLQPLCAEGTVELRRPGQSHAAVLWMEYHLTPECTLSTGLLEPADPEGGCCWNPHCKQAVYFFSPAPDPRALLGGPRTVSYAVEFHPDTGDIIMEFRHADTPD

[34] = target: N-lysine methyltransferase KMT5A (Homo sapiens) (UniProt Q9NQR1); assay: Inhibition of SETD8 (unknown origin) at 1 to 10 uM; conditions: dose 1-10 µM
HCC1806 = assay: Cytotoxicity against human HCC1806 cells at upto 30 uM measured for 3 to 6 days by celltiter glo assay; type: functional, cell-based; conditions: time 3-6 day
[35] = target: Histone-lysine N-methyltransferase, H3 lysine-79 specific (Homo sapiens) (UniProt Q8TEK3); assay: Inhibition of DOT1L (unknown origin) at 1 to 10 uM; conditions: dose 1-10 µM
[36] = target: Histone-lysine N-methyltransferase 2C (Homo sapiens) (UniProt Q8NEZ4); assay: Inhibition of MLL3 (unknown origin) at 1 to 10 uM; conditions: dose 1-10 µM
[37] = target: Histone-arginine methyltransferase CARM1 (Homo sapiens) (UniProt Q86X55); assay: Inhibition of PRMT4 (unknown origin) at 1 to 10 uM; conditions: dose 1-10 µM
Chain of Histone-arginine methyltransferase CARM1 (Homo sapiens) (Q86X55 whole entry): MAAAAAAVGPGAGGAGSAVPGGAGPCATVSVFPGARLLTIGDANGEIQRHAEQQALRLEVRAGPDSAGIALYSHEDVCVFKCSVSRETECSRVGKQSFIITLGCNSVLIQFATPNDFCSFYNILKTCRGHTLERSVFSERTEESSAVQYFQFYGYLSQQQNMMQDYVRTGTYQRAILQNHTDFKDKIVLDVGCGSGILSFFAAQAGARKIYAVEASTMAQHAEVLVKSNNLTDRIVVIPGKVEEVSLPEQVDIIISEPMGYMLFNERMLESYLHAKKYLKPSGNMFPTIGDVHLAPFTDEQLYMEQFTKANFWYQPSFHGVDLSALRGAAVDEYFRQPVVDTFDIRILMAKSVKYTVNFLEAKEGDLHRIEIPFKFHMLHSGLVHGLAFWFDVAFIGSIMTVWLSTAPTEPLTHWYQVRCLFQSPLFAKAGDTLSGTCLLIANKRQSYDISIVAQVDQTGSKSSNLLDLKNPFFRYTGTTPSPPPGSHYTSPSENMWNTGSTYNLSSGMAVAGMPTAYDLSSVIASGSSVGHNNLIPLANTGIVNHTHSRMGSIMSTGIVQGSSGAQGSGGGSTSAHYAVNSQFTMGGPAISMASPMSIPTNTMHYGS

[38] = target: N-lysine methyltransferase SMYD2 (Homo sapiens) (UniProt Q9NRG4); assay: Inhibition of SMYD2 (unknown origin) at 1 to 10 uM; conditions: dose 1-10 µM
HEK-293T [39] = assay: Cytotoxicity against HEK293T cells at 10 uM measured after 24 hrs by IncuCyte zoom live-cell imaging analysis; type: toxicity, cell-based; conditions: human; outline: as §1
[40] = target: Protein arginine N-methyltransferase 5 (Homo sapiens) (UniProt O14744); assay: Inhibition of PRMT5 (unknown origin) at 1 to 10 uM; conditions: dose 1-10 µM

Chain of Histone-lysine N-methyltransferase PRDM7 (Homo sapiens) (Q9NQW5 whole entry): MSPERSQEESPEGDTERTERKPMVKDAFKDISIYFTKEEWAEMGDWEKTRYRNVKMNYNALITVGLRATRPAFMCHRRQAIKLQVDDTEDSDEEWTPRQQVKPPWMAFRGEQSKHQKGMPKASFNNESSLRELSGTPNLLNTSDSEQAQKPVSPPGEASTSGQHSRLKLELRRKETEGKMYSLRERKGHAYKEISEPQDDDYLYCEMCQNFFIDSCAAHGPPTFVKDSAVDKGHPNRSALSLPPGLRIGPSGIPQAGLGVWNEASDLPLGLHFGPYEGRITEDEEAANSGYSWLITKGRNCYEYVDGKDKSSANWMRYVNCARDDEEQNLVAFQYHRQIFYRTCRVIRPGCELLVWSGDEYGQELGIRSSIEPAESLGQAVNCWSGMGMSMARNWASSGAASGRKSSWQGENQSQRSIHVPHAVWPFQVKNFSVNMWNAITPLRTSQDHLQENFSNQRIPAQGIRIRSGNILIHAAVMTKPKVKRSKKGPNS

COc1cc(OC)cc(-c2noc(N3CCN(C)C4(CCN(c5ccccc5)CC4)C3)n2)c1
inhibition [1]: inactive | Activity (HCC1143): inactive | Activity (Spermatocyte [2]): inactive | inhibition [3]: inactive | inhibition [4]: inactive | Activity (RPMI-8226): inactive | inhibition [5]: inactive | inhibition [6]: inactive | inhibition [7]: inactive | inhibition [8]: inactive | Activity (Spermatocyte [9]): inactive | inhibition [10]: inactive | inhibition [11]: inactive | Activity (MDA-MB-436): inactive | inhibition [12]: inactive | inhibition [13]: inactive | Activity (HEK-293T [14]): Toxic | inhibition [15]: inactive | Activity (CAL-85-1): inactive | inhibition [16]: inactive | inhibition [17]: inactive | Activity (SK-MM-2): inactive | inhibition [18]: inactive | inhibition [19]: inactive | inhibition [20]: inactive | Activity (HEK-293T [21]): Non-Toxic | inhibition [22]: inactive | inhibition (Homo sapiens): inactive | inhibition [23]: inactive | inhibition [24]: inactive | inhibition [25]: inactive | inhibition [26]: inactive | inhibition [27]: inactive | inhibition [28]: inactive | inhibition [29]: inactive | inhibition [30]: inactive | Activity (HEK-293T [31]): Non-Toxic | inhibition [32]: inactive | inhibition [33]: inactive | inhibition [34]: inactive | Activity (HCC1806): inactive | inhibition [35]: inactive | inhibition [36]: inactive | inhibition [37]: inactive | inhibition [38]: inactive | Activity (HEK-293T [39]): Toxic | inhibition [40]: inactive
